These results are taken from PMC3655773 (Acta pharmaceutica Sinica. B, 2012).

The conditions of data set [1]: cited from earlier work.
Data set [2] can be described thus: in vitro. The note with it: Sprague-Dawley, rat, microsomes, pH 7.4.
For data set [3] the following is noted: rat, microsomes.
The nature of data set [4]: Pharmacokinetic assay in rat. The conditions noted are these: male SD rats; for F (oral bioavailability): i.g. 20 mg/kg vs 3 i.v. 2 mg/kg, dose-normalized AUC(0-t).
Data set [5] in a line: In vitro metabolic stability in SD rat liver microsomes. The conditions noted are these: 1 μM, NADPH; for k obs (degradation rate constant): SD rat liver microsomes 0.1 mg/mL, parent compound 3 measured; for T1/2: apparent in vitro half-life; for T1/2 / CLint: SD rat liver microsomes; for CLint: intrinsic clearance. (Liver microsomes are a subcellular fraction often used to study metabolism.)

The conditions of data set [6]: cited from earlier work. This is another data set of the same source.
For data set [7], the system named is HIV-1. The conditions noted are these: previous studies, cited from earlier work; for EC50: anti-HIV potency; for TI: therapeutic index.
Data set [8] in a line: Water solubility analysis. It counts as physicochemical. The note with it: pH 7.4, room temperature. The essentials: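 Excess test compound in water buffered to pH 7.4 with K2HPO4 phosphate, sonicated with stirring for 1 h at room temperature, then filtered. Supernatant analysed by HPLC on a C18 column (70% MeCN/30% water, 1.0 mL/min, UV 320 nm). Saturated concentration taken from peak area against a five-point (five-fold step) standard curve in MeCN, diluted from an acetonitrile stock.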

Setting [9] is: i.g. 20 mg/kg in 10% PEG400, parent 3 measured.
[10] abbreviates: i.g. 20 mg/kg in 10% PEG400, plasma parent compound 3 measured.

Several values for one entry are separate records, joined by “and”; a condition that tells them apart may be missing. Equal values may be shown once. Read-outs that look alike come from different tables or passages of the source.

With `CC(C)NCC(O)COc1cccc2ccccc12` (stereo not shown) [PRO, propranolol], the T1/2 in vivo entry in data set [1] is “a Reference compounds: propranolol (moderate metabolism in vivo with T1/2 of 3–5 h)”. Further, the half-life (commonly the time in which the quantity being followed falls by half) at 1 μM in data set [2] turned out to be 20.7 min.

In data set [3], `Cc1c(COC(=O)CCC(=O)O)c(=O)oc2c3c(ccc12)OC(C)(C)[C@H](OC(=O)[C@@]12CC[C@@](C)(C(=O)O1)C2(C)C)[C@@H]3OC(=O)[C@@]12CC[C@@](C)(C(=O)O1)C2(C)C` (relative stereo) [Compound 8, 4-Oxo-4-[(3′,4′-di-0-(S)-camphanoyl-4-methyl-(+)-cis-kellactone-3-yl)methoxy]butanok acid] gave a CLint of 270 µL/min/mg and a T1/2 of 25.93 min. The AUC (in general, concentration integrated over time) in data set [4] (i.g. 20 mg/kg) was 588.9 ng·h/mL. In data set [4] (setting [9]), the CL is 0.567 ± 0.067 mL/min/kg; the Cmax (as a rule, the maximum level reached in the sampled fluid or tissue) is given as 398.5 ± 29.00 ng/mL; the “MRT(0-t)” value amounted to 91.02 ± 12.4 min; the Tmax (commonly the time at which the peak concentration occurs) is 30 min. In addition, the Vd – broadly, a proportionality between amount in the body and measured concentration, not a real space – in data set [4] (setting [9]) is recorded as 0.102 ± 0.011 L/kg. Also, the “AUC(0-t)” value in data set [4] (setting [10]) is reported as 588.9 ± 72.06 ng·L/mL. In addition, the “F (oral bioavailability)” value in data set [4] was 12.4%.

On to `Cc1c(COC(=O)C(N)CC(C)C)c(=O)oc2c3c(ccc12)OC(C)(C)[C@H](OC(=O)[C@@]12CCC(C)(C(=O)O1)C2(C)C)[C@@H]3OC(=O)[C@@]12CCC(C)(C(=O)O1)C2(C)C` (relative stereo) [Compound 12, [3′,4′-Di-O-(S) -camphanoyl-4-methyl-(+)-cis-kellactone-3-yl]methyl 2-amino-4-methyl-pentanoate], for which, in data set [5], the “k obs (degradation rate constant)” value came to 0.023, the T1/2 is 30.77 min and the CLint is 230 µL/min/mg. In data set [4] (setting [9]), the CL came to 0.433 ± 0.083 mL/min/kg, the Cmax is 529.0 ± 192.9 ng/mL, the “MRT(0-t)” value worked out at 77.16 ± 5.1 min and the Tmax was 30 min. In data set [4] (setting [9]), the Vd is listed as 0.049 ± 0.020 L/kg. The “AUC(0-t)” value in data set [4] (setting [10]) was 775.6 ± 162.9 ng·L/mL. Moreover, in data set [4], the “F (oral bioavailability)” value amounted to 15.8%.

For the compound `Cc1c(COC(=O)CN)c(=O)oc2c3c(ccc12)OC(C)(C)[C@H](OC(=O)[C@@]12CCC(C)(C(=O)O1)C2(C)C)[C@@H]3OC(=O)[C@@]12CCC(C)(C(=O)O1)C2(C)C` (relative stereo) [Compound 9, [3′,4′-Di-O-(S)-camphanoyl-4-methyl-(+)-cis-kellactone-3-yl]methyl 2-aminoacetate], in data set [3], the CLint stood at 1780 µL/min/mg and the T1/2 amounted to 3.90 min. In data set [4] (setting [9]), the CL was 0.617 ± 0.017 mL/min/kg, the Cmax came to 163.6 ± 13.56 ng/mL, the “MRT(0-t)” value was found to be 214.9 ± 18.4 min and the Tmax was determined as 15 min. The distribution volume (Vd) in data set [4] (setting [9]) is listed as 0.467 ± 0.063 L/kg. Also, the “AUC(0-t)” value in data set [4] (setting [10]) is reported as 384.1 ± 6.21 ng·L/mL. For the same compound, the “F (oral bioavailability)” value in data set [4] came out at 7.5%.

In data set [3], `Cc1c(COC(=O)CN)c(=O)oc2c3c(ccc12)OC(C)(C)[C@H](OC(=O)[C@@]12CCC(C)(C(=O)O1)C2(C)C)[C@@H]3OC(=O)[C@@]12CCC(C)(C(=O)O1)C2(C)C.Cl` (relative stereo) [Compound 13, [3′,4′-Di-O-(S)-camphanoyl-4-methyl-(+)-cis-kellactone-3-yl]methyl 2-aminoacetate hydrochloride salt] showed a CLint of 260 µL/min/mg and a T1/2 of 26.54 min. In addition, in data set [4] (setting [9]), the CL turned out to be 0.667 ± 0.167 mL/min/kg, the Cmax worked out at 191.1 ± 2.48 ng/mL, the “MRT(0-t)” value amounted to 128.2 ± 7.38 min and the Tmax was 45 min. Further, the Vd in data set [4] (setting [9]) is reported as 0.123 ± 0.058 L/kg. The “AUC(0-t)” value in data set [4] (setting [10]) is listed as 477.8 ± 128.7 ng·L/mL. The “F (oral bioavailability)” value in data set [4] is 9.8%.

Turning to `Cc1cc(=O)oc2c3c(ccc12)OC(C)(C)[C@H](OC(=O)C12CCC(C)(C(=O)O1)C2(C)C)[C@@H]3OC(=O)C12CCC(C)(C(=O)O1)C2(C)C` (stereo partly shown) [Compound 2, 4-methyl-DCK], the bioavailability entry in data set [6] (rat, in vivo) is recorded as “poor bioavailability”. Further, in data set [7], the EC50 – broadly, the concentration that produces a half-maximal response – was 1.5 nM and the TI is listed as 15,733.

In data set [3], `Cc1c(COC(=O)C(C)N)c(=O)oc2c3c(ccc12)OC(C)(C)[C@H](OC(=O)[C@@]12CCC(C)(C(=O)O1)C2(C)C)[C@@H]3OC(=O)[C@@]12CCC(C)(C(=O)O1)C2(C)C` (relative stereo) [Compound 10, [3′,4′-Di-O-(S)-camphanoyl-4-methyl-(+)-cis-kellactone-3-yl]methyl 2-aminopropanoate] gave a CLint of 140 µL/min/mg and a T1/2 of 49.26 min. In addition, in data set [4] (i.g. 20 mg/kg), the “systemic clearance (CL)” value is 16 mL/min/kg. In data set [4] (setting [9]), the CL was found to be 0.267 ± 0.12 mL/min/kg, the Cmax worked out at 621.5 ± 79.67 ng/mL, the “MRT(0-t)” value came to 107.6 ± 10.9 min and the Tmax was found to be 45 min. Further, the Vd in data set [4] (setting [9]) came out at 0.045 ± 0.017 L/kg. Besides, in data set [4] (setting [10]), the “AUC(0-t)” value was 1296.5 ± 437.6 ng·L/mL. Moreover, in data set [4], the “F (oral bioavailability)” value was 26% and 25.7%. In data set [8], the Water solubility stood at 18 µg/mL.

As to `Cc1c(COC(=O)CCC(=O)O)c(=O)oc2c3c(ccc12)OC(C)(C)[C@H](OC(=O)[C@@]12CC[C@@](C)(C(=O)O1)C2(C)C)[C@@H]3OC(=O)[C@@]12CC[C@@](C)(C(=O)O1)C2(C)C` (relative stereo) [Compound 6, 4-Oxo-4-[(3′,4′-di-0-(S)-camphanoyl-4-methyl-(+)-cis-kellactone-3-yl)methoxy]butanok acid], in data set [3], the CLint amounted to 200 µL/min/mg and the T1/2 worked out at 35.27 min. The AUC in data set [4] (i.g. 20 mg/kg) is 157.9 ng·h/mL. Also, in data set [4] (setting [9]), the CL is 1.7 ± 0.333 mL/min/kg, the Cmax was 80.9 ± 18.80 ng/mL, the “MRT(0-t)” value is 159.5 ± 40.9 min and the Tmax was 22.8 min. For the same compound, the distribution volume (Vd) in data set [4] (setting [9]) was found to be 0.669 ± 0.422 L/kg. Besides, the “AUC(0-t)” value in data set [4] (setting [10]) is reported as 157.9 ± 42.94 ng·L/mL. Further, in data set [4], the “F (oral bioavailability)” value is 3.3%.

`Cc1c(COC(=O)C(N)C(C)C)c(=O)oc2c3c(ccc12)OC(C)(C)[C@H](OC(=O)[C@@]12CCC(C)(C(=O)O1)C2(C)C)[C@@H]3OC(=O)[C@@]12CCC(C)(C(=O)O1)C2(C)C` (relative stereo) [Compound 11, [3′,4′-Di-O-(S)-camphanoyl-4-methyl-(+)-cis-kellactone-3-yl]methyl 2-amino-3-methyl-butanoate]: in data set [5], the “k obs (degradation rate constant)” value is given as 0.023, the T1/2 is given as 30.09 min and the CLint was determined as 230 µL/min/mg.

For the compound `Cc1c(CO)c(=O)oc2c3c(ccc12)OC(C)(C)[C@H](OC(=O)C12CCC(C)(C(=O)O1)C2(C)C)[C@@H]3OC(=O)C12CCC(C)(C(=O)O1)C2(C)C` (stereo partly shown) [Compound 3, 3-hydroxymethyl-4-methyl-DCK], the “bioavailability (F)” value in data set [6] (in rat, previous studies) is 15%. Moreover, in data set [5], the “k obs (degradation rate constant)” value is given as 0.039, the T1/2 worked out at 17.92 min and the CLint is 390 µL/min/mg. In data set [4] (setting [9]), the CL amounted to 0.333 ± 0.083 mL/min/kg, the Cmax worked out at 530.7 ± 120.8 ng/mL, the “MRT(0-t)” value stood at 119 ± 28.7 min and the Tmax is 34.8 min. Moreover, in data set [4] (setting [9]), the Vd turned out to be 0.079 ± 0.039 L/kg. The “AUC(0-t)” value in data set [4] (setting [10]) was found to be 966.3 ± 219.7 ng·L/mL. Besides, in data set [4], the “F (oral bioavailability)” value is 17.3%. Besides, in data set [4] (i.v. 2 mg/kg in 10% PEG400), the “AUC(0-t)” value is recorded as 558.4 ± 8.71 ng·L/mL, the CL was found to be 0.05 ± 0.0017 mL/min/kg, the “MRT(0-t)” value is 74.1 ± 10.1 min and the Vd is 0.008 ± 0.002 L/kg. In data set [7], the EC50 is 4 nM and the TI was 6225. The Water solubility in data set [8] is 8.4 µg/mL.
